Assay results from different studies.
Compare with care: the assays were run in different laboratories.
DNA dC->dU-editing enzyme APOBEC-3B: DNA dC->dU-editing enzyme APOBEC-3B (Homo sapiens, UniProt Q9UH17)
SLC6A2: Sodium-dependent noradrenaline transporter (SLC6A2, Homo sapiens, UniProt P23975)
FPR1: fMet-Leu-Phe receptor (FPR1, Homo sapiens, UniProt P21462)

With `OCC1OC(Oc2cc(O)cc(/C=C/c3ccc(O)cc3)c2)C(O)C(O)C1O` (stereo not drawn) the inhibition was 31.5% (DNA dC->dU-editing enzyme APOBEC-3B; enzyme activity, inhibitor, fluorescence; 100 µM).
For `Fc1ccc(C(c2ccc(F)cc2)c2nnnn2CCCN2CCC(CCCc3ccccc3)CC2)cc1`, the inhibition was 23.8% (SLC6A2; transporter uptake, inhibitor; HEK293; 1 µM).
The inhibition of `CNC(=O)c1cc(Oc2ccc(NC(=O)Nc3ccc(Cl)c(C(F)(F)F)c3)cc2)ccn1` is reported as -1% (Serine/threonine-protein kinase Chk2 (CHEK2, Homo sapiens, UniProt O96017, I157T); enzyme activity, inhibitor; 10 µM).
For `CCOC(=O)Oc1ccc2c(=O)c(-c3ccccc3OC)c(C(F)(F)F)oc2c1`, the inhibition was 80% (FPR1; calcium signal, antagonist; 50 µM).
With `CC(=O)N[C@H]1CSSC[C@@H](C(=O)N[C@H](Cc2c[nH]c3ccccc23)C(N)=O)NC(=O)[C@H](Cc2ccccc2)NC(=O)[C@H](CCCNC(=N)N)NC1=O` the inhibition was 0% (Melanocortin receptor 4 (MC4R, Homo sapiens, UniProt P32245); ligand displacement, radioligand; 10 µM, 40 min).
`CCCCCCc1cc2c(=O)c(-c3nc4ccccc4n3C)c(C)oc2cc1OC(C)=O` gave an inhibition of 100% (FPR1; calcium signal, antagonist; 50 µM).
The inhibition of `Clc1ccc(C(c2ccccc2)c2nnnn2CCCCN2CCN(CCc3ccccc3)CC2)cc1` (stereo not drawn) is reported as 47.6% (SLC6A2; transporter uptake, inhibitor; HEK293; 1 µM).
The inhibition of `COc1ccccc1-c1c(C(F)(F)F)oc2cc(OC(=O)c3ccco3)ccc2c1=O` is reported as 100% (FPR1; calcium signal, antagonist; 50 µM).
The inhibition of `Fc1ccc(C(c2ccc(F)cc2)c2nnnn2CCCCN2CCC(CCCc3ccccc3)CC2)cc1` is reported as 48% (SLC6A2; transporter uptake, inhibitor; HEK293; 1 µM).
With `COc1ccccc1-c1c(C(F)(F)F)oc2cc(OC(=O)C3CC3)ccc2c1=O` the inhibition was 100% (FPR1; calcium signal, antagonist; 50 µM).
`CCN(CC)c1ccc(C2=NNC(=O)CC2C)cc1[N+](=O)[O-]` (stereo not drawn) has an inhibition of 21% (3',5'-cyclic-AMP phosphodiesterase 4B (PDE4B, Homo sapiens, UniProt Q07343); enzyme activity, inhibitor; 0.1 µM).
The inhibition of `Nc1c(Cl)cccc1C(=O)Nc1ccccc1C(=O)O` is reported as 100% (srtA (Staphylococcus aureus, UniProt Q2FV99); enzyme activity, inhibitor; 200 µM).
`Clc1ccc(C(c2ccccc2)c2nnnn2CCCCN2CCC(CCCc3ccccc3)CC2)cc1` (stereo not drawn) gave an inhibition of 84.1% (SLC6A2; transporter uptake, inhibitor; HEK293; 1 µM).
With `Cc1ccc(Nc2nccc(N(C)c3ccc4c(C)n(C)nc4c3)n2)cc1S(N)(=O)=O` the inhibition was -4% (Serine/threonine-protein kinase Chk2 (CHEK2, Homo sapiens, UniProt O96017, R145W); enzyme activity, inhibitor; 0.3 µM).
The inhibition of `CC/C(=N\NC(=O)NCc1cccc(O)c1)c1ccc(O)c(C)c1O` is reported as 3.1% (Fibroblast growth factor receptor 4 (FGFR4, Homo sapiens, UniProt P22455, N535K); enzyme activity, inhibitor; 0.1 µM).
The inhibition of `COc1ccccc1-c1c(C(F)(F)F)oc2cc(OC(=O)C(C)C)ccc2c1=O` is reported as 100% (FPR1; calcium signal, antagonist; 50 µM).
The inhibition of `Clc1ccc(C(c2ccccc2)c2nnnn2CCCCN2CCC(Cc3ccc(Cl)c(Cl)c3)CC2)cc1` (stereo not drawn) is reported as 58.9% (SLC6A2; transporter uptake, inhibitor; HEK293; 1 µM).
For `COc1cc(/C=C/C(=O)CC(=O)/C=C/c2ccc(O)c(OC)c2)ccc1O`, the inhibition was 75.2% (DNA dC->dU-editing enzyme APOBEC-3B; enzyme activity, inhibitor, fluorescence; 100 µM).
`Oc1cccc(Nc2nc(-c3ccc(F)cc3F)cs2)c1` has an inhibition of -24.9% (Muscarinic acetylcholine receptor M5 (CHRM5, Homo sapiens, UniProt P08912); cell-free assay; 10 µM).
`Fc1ccc(C(c2ccc(F)cc2)c2nnnn2CCCCN2CCN(CCCc3ccccc3)CC2)cc1` gave an inhibition of 86.4% (SLC6A2; transporter uptake, inhibitor; HEK293; 1 µM).
With `CC(=O)c1nn(CC(=O)N2C[C@H](F)C[C@H]2C(=O)Nc2cccc(Br)n2)c2ccc(-c3cnc(C)nc3)cc12` the inhibition was 20.8% (Plasma kallikrein (KLKB1, Homo sapiens, UniProt P03952); enzyme activity, inhibitor; 10 µM).
With `O=C(Oc1ccc2c(=O)c(-c3ccccc3)c(C(F)(F)F)oc2c1)c1cccs1` the inhibition was 90% (FPR1; calcium signal, antagonist; 50 µM).
The inhibition of `O=C(O)C1OC(Oc2cc(O)c3c(=O)cc(-c4ccc(O)cc4)oc3c2)C(O)C(O)C1O` (stereo not drawn) is reported as 41.2% (DNA dC->dU-editing enzyme APOBEC-3B; enzyme activity, inhibitor, fluorescence; 100 µM).
For `c1ccc(CCC2CCN(CCCn3nnnc3C(c3ccccc3)c3ccccc3)CC2)cc1`, the inhibition was 74.4% (SLC6A2; transporter uptake, inhibitor; HEK293; 1 µM).
`Cc1c(COc2c(F)cc(F)cc2F)c2c(n1C)C(=O)C(NCCCN(C)C)=CC2=O` has an inhibition of 73% (Ribosyldihydronicotinamide dehydrogenase [quinone] (NQO2, Homo sapiens, UniProt P16083); cell-free assay, inhibitor; 1 µM).
With `CCN1CCN(Cc2ccc(NC(=O)c3ccc(C)c(Oc4ccnc5[nH]ccc45)c3)cc2C(F)(F)F)CC1` the inhibition was -11.5% (Serine/threonine-protein kinase WNK4 (WNK4, Homo sapiens, UniProt Q96J92); target engagement in cells, inhibitor, chemoproteomics; Huh-7; 1 µM).
With `Clc1ccc(C(c2ccccc2)c2nnnn2CCCN2CCC(CCCc3ccccc3)CC2)cc1` (stereo not drawn) the inhibition was 72.8% (SLC6A2; transporter uptake, inhibitor; HEK293; 1 µM).
